Only some compounds are listed: those with a hit (about 1.9% of all), similar ones and a draw of the others.
PLCg1 inh: blocks human PLC-gamma1 enzyme activity; 0.84% of 370,000 active; purified PLC-gamma1, fluorogenic substrate, fluorescence; AID 720700; inhibition, % at 12.2 µM; P19174
Target sequence (P19174 whole entry, looked up): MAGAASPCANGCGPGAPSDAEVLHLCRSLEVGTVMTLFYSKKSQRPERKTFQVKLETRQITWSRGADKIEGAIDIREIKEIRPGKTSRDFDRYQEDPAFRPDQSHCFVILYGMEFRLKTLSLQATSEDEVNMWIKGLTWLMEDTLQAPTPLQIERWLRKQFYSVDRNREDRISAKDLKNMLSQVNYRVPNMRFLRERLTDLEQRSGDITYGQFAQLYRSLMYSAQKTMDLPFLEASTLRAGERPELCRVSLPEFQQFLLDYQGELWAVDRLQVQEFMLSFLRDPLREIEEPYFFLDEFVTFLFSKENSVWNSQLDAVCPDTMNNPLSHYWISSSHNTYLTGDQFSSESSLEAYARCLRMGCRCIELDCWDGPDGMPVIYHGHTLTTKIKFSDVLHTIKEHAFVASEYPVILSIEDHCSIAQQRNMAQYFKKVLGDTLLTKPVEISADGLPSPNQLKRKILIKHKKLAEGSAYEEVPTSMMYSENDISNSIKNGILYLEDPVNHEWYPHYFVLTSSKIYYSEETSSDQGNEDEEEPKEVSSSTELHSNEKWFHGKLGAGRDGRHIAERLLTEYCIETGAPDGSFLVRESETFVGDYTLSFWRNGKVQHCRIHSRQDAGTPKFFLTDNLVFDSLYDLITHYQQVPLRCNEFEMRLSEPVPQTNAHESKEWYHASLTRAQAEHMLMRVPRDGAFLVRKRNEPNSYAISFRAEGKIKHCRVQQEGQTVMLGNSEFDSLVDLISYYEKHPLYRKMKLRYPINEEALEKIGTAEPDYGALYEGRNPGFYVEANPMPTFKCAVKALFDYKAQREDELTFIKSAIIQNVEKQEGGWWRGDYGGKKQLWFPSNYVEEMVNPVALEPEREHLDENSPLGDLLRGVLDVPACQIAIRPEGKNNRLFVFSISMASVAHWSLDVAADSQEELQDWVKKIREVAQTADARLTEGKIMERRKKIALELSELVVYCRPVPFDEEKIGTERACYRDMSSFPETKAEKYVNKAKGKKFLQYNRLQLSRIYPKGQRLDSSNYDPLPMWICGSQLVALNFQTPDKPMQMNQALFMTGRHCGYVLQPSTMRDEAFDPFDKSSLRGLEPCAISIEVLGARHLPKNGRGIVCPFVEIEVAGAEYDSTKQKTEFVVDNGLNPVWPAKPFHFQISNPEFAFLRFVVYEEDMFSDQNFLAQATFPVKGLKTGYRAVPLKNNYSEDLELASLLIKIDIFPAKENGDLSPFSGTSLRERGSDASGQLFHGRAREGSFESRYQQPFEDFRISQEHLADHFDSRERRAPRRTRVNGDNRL
HGIII-sPLA2 inh: Inhibits HGIII-sPLA2 liposome hydrolysis, primary screen; Q9NZ20; QFRET BODIPY PC-A2 liposome hydrolysis, fluorescence; inhibition, % at 12.2 µM; 0.56% of 370,000 active;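 active = inhibition above mean plus 3 SD of compounds lying within the high and low control bounds, cut at about 19% in these data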;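 note: 0% = median of test compound wells and 100% = no enzyme DMSO wells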
PLC-beta3 inh: inhibitors of human phospholipase C beta3 | Q01970 | Purified PLC-beta3, fluorogenic substrate, fluorescence | inhibition, % at 12.2 µM | 0.18% of 370,000 active | AID 720704; in the data active = inhibition above about 11%;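 note: 0% = median of compound wells on plate and 100% = full blocker control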
DAGLB inhibitor: blocks human DAGLB lipase activity. Q8NCG7. HEK293T DAGLB membrane lysate, EnzChek fluorogenic substrate. inhibition, % at 5.17 µM. 0.059% of 340,000 active. AID 504411; in the data active = inhibition above about 34%;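 note: 0% = enzyme with vehicle and 100% = wells lacking enzyme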
Tb MetRS inh: blocks T. brucei methionyl-tRNA synthetase activity. purified T. brucei MetRS, ATP depletion, Kinase-Glo luminescence. inhibition, % at 11.9 µM. 0.4% of 360,000 active;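 active = inhibition above a per-plate cutoff of the control wells' mean inhibition plus 3 SD, cut at about 5.5% in these data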;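 note: 0% = DMSO wells median and 100% = median of wells with control inhibitor compound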
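assay system = parasite MetRS enzyme | timing = 15 min preincubation, 2 h reaction, all 25 °C | evaluation = percent inhibition relative to median high and low control wells | medium = HEPES buffer containing pyrophosphatase, BSA, spermine, DTT | compound = single dose, 11.9 µM final nominal, 0.9% final DMSO | detection = Kinase-Glo luminescence, ATP depletion format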
PLCg1 ctr: PLC-gamma1 inhibition, counter-screen for PLC-beta3 hits | inhibition, % at 12.3 µM | 3.1% of 3,300 active | shares compounds with PLCg1 inh | purified PLC-gamma1, fluorogenic substrate, fluorescence | AID 743258
PLCbeta3 conf: human PLC-beta3 inhibition, confirmation | AID 743261 | inhibition, % at 12.3 µM | shares compounds with PLCg1 inh | purified PLC-beta3, fluorogenic substrate fluorescence | 1% of 3,300 active; in the data active = inhibition above about 11%
Starred values were filed as active, the others as inactive; x = no result given. Cut-off read from the data, not from the text of the source, unless noted: active = inhibition above about 9.5%; inactive = the rest.

SMILES	PLCg1 inh	HGIII-sPLA2 inh	PLC-beta3 inh	DAGLB inhibitor	Tb MetRS inh	PLCg1 ctr	PLCbeta3 conf
COC(=O)C1=C(C)N(Cc2cccc(C(F)(F)F)c2)C(=NCC2CC2)NC1c1ccccc1C(F)(F)F (stereo not given)	-4	-2	-3	x	x	x	x
COc1ccc(NC(=O)CCCNS(=O)(=O)c2ccc3[nH]c(=O)oc3c2)cc1OC	0	6	-2	x	x	x	x
O=C(CCC1CCCC1)Nc1ccon1	12*	4	4	1	0	-3	3
CC(C)C(NC(=O)c1ccccc1)C(=O)OCC(=O)N1CCN(c2ccccc2)CC1 (stereo not given)	11*	-6	-6	0	0	-1	0
CCN(CC)C(=O)C1CCN(c2ncnc3c2cnn3-c2ccc(C)cc2C)CC1	2	5	-2	-6	-2	x	x
Cc1cc2cc3c(cc2n2c(SCC(=O)Nc4nc(-c5ccccc5)cs4)nnc12)OCO3	-19	13	-32	x	x	x	x
Cc1cc(Br)cc2c(C(=O)NCC3CCCO3)cc(-c3cccs3)nc12 (stereo not given)	12*	7	2	-5	0	-23	-31
O=C(O)c1ccc(OCc2ccc(C(=O)O)o2)cc1	-1	-2	-5	-2	0	x	x
Cn1c(=O)n(Cc2ccc(Cl)cc2)c(=O)c2c1nc1n2CCN1Cc1ccco1	11*	5	-1	1	1	-3	-6
CCc1ccccc1CNC(=O)C1CCC(CNS(=O)(=O)c2cccc3cccnc23)CC1 (stereo not given)	0	-4	5	x	x	x	x
COc1ccc2nc(Nc3nc(CSc4ccc(C)cc4)cc(=O)[nH]3)nc(C)c2c1	0	0	-2	-1	-1	x	x
C[C@H]1[C@@H](NC(=O)C#Cc2ccccc2)CC[C@@]23CCCN2C(=O)CCC[C@@H]13	4	-2	4	x	x	x	x
O=C(Nc1ccc(Cl)cc1F)c1cc(S(=O)(=O)N2CCCCC2)ccc1F	12*	18	-2	0	-1	-6	-5
CCC(c1nnnn1-c1ccc2c(c1)OCCO2)N1CCN(CC)CC1 (stereo not given)	10*	8	7	x	0	-7	-54
CCOC(=O)c1cc(-c2ccccc2)nn1CC1CC(c2cccc([N+](=O)[O-])c2)=NO1 (stereo not given)	-3	4	9	-6	0	x	x
O=C(c1cnsn1)N1CCN(c2ccccc2)CC1	7	10	11*	-1	-1	-1	1
CCCCOc1cccc(C(=O)Nc2ccc(NC(=O)c3cccs3)cc2)c1	9.6*	7	6	1	-1	-119	-118
COC(=O)c1cc(-c2ccc(Cl)s2)c(=O)n2c1CCC2	-80	0	-96	x	x	x	x
Cc1ccc(S(=O)(=O)n2ccc(-c3c(-c4ccc(Cl)cc4)noc3C)n2)cc1	1	-1	2	x	x	x	x
Nc1ccc(O)c2c1C(=O)c1ccccc1C2=O	2	1	1	30	0	x	x
CC(=O)OC[C@H]1O[C@@H](n2ccc(=O)[nH]c2=S)C(OC(C)=O)C1OC(C)=O (stereo not given in full)	9.8*	-8	2	-1	-1	0	1
COc1ccc(C(=O)CCC(=O)Nc2cccc(Cl)c2)cc1	6	-14	-6	-4	-1	x	x
Cc1cccc(N2CCN(C(=O)c3ccc4ncsc4c3)CC2)c1C	12*	7	3	-3	-1	-8	-26
Cn1c(=O)cc(C(=O)N/N=C/c2ccc(F)cc2)[nH]c1=O	9.6*	7	-6	0	1	-5	-8
O=C(Nc1cccc(F)c1)c1ccc(S(=O)(=O)N2CCOCC2)cc1	10*	-3	9	-1	-1	2	7
SMILES	PLCg1 inh	HGIII-sPLA2 inh	PLC-beta3 inh	DAGLB inhibitor	Tb MetRS inh	PLCg1 ctr	PLCbeta3 conf
Cc1cc(-c2ccccc2)nc(N/N=C/c2ccccc2)n1	-22	-4	-31	-4	-1	x	x
O=C(O)CC(C(=O)O)N1C(=O)/C(=C/C=C/c2ccco2)SC1=S (stereo not given)	59*	-6	-11	0	1	52*	-15
O=C(OCc1cn(Cc2ccc(F)cc2F)nn1)N1CCOCC1	-1	6	0	x	x	x	x
O=C1CC(c2ccc(Cl)cc2)c2c(O)cc(O)cc2O1 (stereo not given)	10*	-17	-1	-2	0	-6	-3
COc1ccc(-c2ccc3c(n2)CCCN3S(=O)(=O)c2cccs2)cc1	-66	-3	-84	x	x	x	x
O=C(c1ccccc1)N1CCN(C2CCCCCC2)CC1	14*	5	4	-5	-1	-2	2
CC(CO)(CO)NC(=O)c1ccc(C#Cc2cccc(F)c2)cn1	-4	9	-14	x	x	x	x
Cc1ccc(C(=O)NNc2c3ccccc3nc3ccccc23)cc1	-100	8	-144	28	-1	x	x
COc1ccc([C@@H]2[C@@H]3C(=O)N(C(C)(C)C)C(=O)[C@@H]3[C@]3(Cc4ccccc4)C(=O)N(c4cccc(Cl)c4)C(=O)N23)cc1	9.6*	-15	-1	-6	0	-2	2
Cc1ccc(Cn2cc(COC(=O)Nc3ccc(F)cc3)nn2)cc1	1	-16	0	x	x	x	x
COc1ccc(CC(=O)N/N=C/c2cccn2-c2ccc([N+](=O)[O-])cc2)cc1OC	12*	-15	4	0	-1	4	4
CCc1cccc(NC(=O)c2ccc(Cn3nc(C)cc3C)o2)c1	9.8*	-8	4	-4	-1	-6	-1
O=S(=O)(CC1NCc2ccccc21)NCc1ccc(F)cc1 (stereo not given)	-7	0	-10	x	x	x	x
CCC(C)NC(=O)CNC(=S)N(Cc1ccccc1)Cc1cccnc1 (stereo not given)	9.7*	6	4	-1	-1	1	2
Cc1ccc(C(O)c2ncc(-c3ccc4ccccc4c3)[nH]2)cc1 (stereo not given)	-38	-9	-67	x	0	x	x
Cc1cccc(NC(=O)CSc2nnc(-c3cccnc3)n2Cc2ccco2)c1C	2	1	0	x	x	x	x
Cc1cc(=O)[nH]c(SCC(=O)NC2CCCCCC2)n1	1	10	-7	-1	0	x	x
CN(C(=O)c1ccccc1OC1CCN(S(C)(=O)=O)CC1)C1CCOC1 (stereo not given)	1	2	0	1	0	x	x
O=C(NCc1ccco1)/C(=C/c1cccc(C(F)(F)F)c1)c1nc2ccccc2[nH]1	-50	1	-62	0	1	x	x
O=C1N=C2SCCN2/C1=C\c1ccccc1Cl	11*	-29	-1	1	0	-8	-6
O=C(c1ccc([N+](=O)[O-])cc1)N(Cc1ccccc1)Cc1ccccc1	10*	-1	10	-2	1	0	6

Source: PubChem BioAssay (The Scripps Research Institute Molecular Screening Center)
